One data set has as its system Keratinocyte. Description: Cytotoxicity against human Keratinocytes assessed as reduction in cell viability at 4 uM incubated up to 72 hrs by trypan blue staining based cell counting assay.
For a further data set, the system named is HeLa. Description: Antiproliferative activity against human HeLa cells assessed as reduction in cell viability at 2 to 4 uM incubated up to 72 hrs by CellTiter-Glo assay. The data set is classed as functional, cell-based.
Another data set has as its system SiHa. Description: Antiproliferative activity against human SiHa cells assessed as reduction in cell viability at 2 to 4 uM incubated up to 72 hrs by CellTiter-Glo assay. It is filed as functional, cell-based. (ATP-based viability assays read luminescence as a measure of living cells.)
A further data set deals with C-33-A. Kind of data set: Antiproliferative activity against human C33A cells assessed as reduction in cell viability at 2 to 4 uM incubated up to 72 hrs by CellTiter-Glo assay. The data set is classed as functional, cell-based.
For another data set, the system named is Ca-Ski. Kind of data set: Antiproliferative activity against human CaSki cells assessed as reduction in cell viability at 2 to 4 uM incubated up to 72 hrs by CellTiter-Glo assay. The data set is classed as functional, cell-based.
The target of data set [1] is T1, Homeobox protein SIX1 (Homo sapiens) (UniProt Q15475).
T1 sequence (whole entry): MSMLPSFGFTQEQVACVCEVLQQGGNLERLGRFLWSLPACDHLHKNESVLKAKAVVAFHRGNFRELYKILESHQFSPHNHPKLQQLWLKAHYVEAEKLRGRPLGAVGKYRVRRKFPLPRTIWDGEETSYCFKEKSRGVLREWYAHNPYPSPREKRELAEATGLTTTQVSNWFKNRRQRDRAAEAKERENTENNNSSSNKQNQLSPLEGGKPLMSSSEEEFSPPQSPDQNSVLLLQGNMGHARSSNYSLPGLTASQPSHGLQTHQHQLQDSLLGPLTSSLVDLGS
Kind of data set: Inhibition of SIX1 in human SiHa cells at 40 uM after 48 hrs by Western blot analysis. The data set is classed as cell-based. In short, it runs like this:
(§1)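 Cells seeded at 1 × 10^6 per 100 mm dish and treated next day at 10, 20 or 40 μM for 48 h. Harvested by trypsinization, PBS-washed, and lysed in RIPA buffer with protease inhibitors. Equal protein by colorimetric assay went to SDS-PAGE and PVDF. Primary antibody 1:500, blocked and diluted in 5% nonfat milk/TBST (SIX1) or 3% BSA (CK2α). HRP secondary 1:2000; chemiluminescent detection.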
For orientation: Immunoblotting shows a protein as a band on a membrane.

In data set [2] the target is Casein kinase II subunit alpha (Homo sapiens) (UniProt P68400). As to conditions: C-33-A, 40 uM.
Data set [3] shares this target. As to conditions: HeLa, 40 uM.
In data set [4] the target is T1, Homeobox protein SIX1 (Homo sapiens). Description: Inhibition of SIX1 in human HeLa cells at 40 uM after 48 hrs by Western blot analysis. It is filed as cell-based. In outline: as §1
Data set [5] has as its target Casein kinase II subunit alpha (Homo sapiens) (UniProt P68400). Particulars: SiHa, 40 uM.
Data set [6] addresses T1, Homeobox protein SIX1 (Homo sapiens). Kind of data set: Inhibition of SIX1 in human CaSki cells at 40 uM after 48 hrs by Western blot analysis. The data set is classed as cell-based. Particulars: Ca-Ski. In outline: as §1
Data set [7] has the same target. Description: Inhibition of SIX1 in human C33A cells at 40 uM after 48 hrs by Western blot analysis. The data set is classed as cell-based. As to conditions: C-33-A. In short, it runs like this:
as §1

For data set [8], the target named is Casein kinase II subunit alpha (Homo sapiens) (UniProt P68400). Particulars: Ca-Ski, 40 uM.
Data set [9] is described as follows: Toxicity in po dosed mouse. It is filed as organism-based. As to conditions: in vivo.

Activity calls are given as the source filed them. The calls are words filed in the database; no cut-off is given here.

We go through six compounds from ChEMBL document CHEMBL4602675, “The Marine Natural Product Manzamine A Inhibits Cervical Cancer by Targeting the SIX1 Protein” (J Nat Prod, 2020).

The term LD50 denotes the dose expected to kill half of the subjects tested.

Chain of Casein kinase II subunit alpha (Homo sapiens) (P68400 whole entry, looked up): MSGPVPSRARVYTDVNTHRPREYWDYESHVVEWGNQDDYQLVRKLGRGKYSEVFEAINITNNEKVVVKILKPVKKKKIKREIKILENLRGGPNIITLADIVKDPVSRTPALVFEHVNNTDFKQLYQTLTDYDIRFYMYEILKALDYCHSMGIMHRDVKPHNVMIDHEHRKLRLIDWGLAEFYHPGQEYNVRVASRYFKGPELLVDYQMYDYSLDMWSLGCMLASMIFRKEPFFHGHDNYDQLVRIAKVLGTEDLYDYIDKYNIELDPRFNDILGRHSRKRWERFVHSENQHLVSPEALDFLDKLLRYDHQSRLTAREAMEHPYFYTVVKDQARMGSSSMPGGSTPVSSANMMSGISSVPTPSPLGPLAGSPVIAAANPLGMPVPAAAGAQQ

On to `Oc1cccc2c1[nH]c1c(C3=C[C@@]4(O)CC/C=C\CCCCN5CC[C@@H]3[C@]3(C[C@@H]6/C=C\CCCCN6[C@H]34)C5)nccc12`, for which the Activity result with Keratinocyte is listed as “Toxic”. Further, the outcome in the data set with HeLa, in the data set on SiHa, in the data set on C-33-A and in the data set with Ca-Ski was Active.

In the case of `O=C1CCCN2[C@@H](CC1)C[C@]13CN4CCCC/C=C\CC[C@](O)(C=C(c5nccc6c5[nH]c5c(O)cccc56)[C@@H]1CC4)[C@H]23`, the result with HeLa, with SiHa, in the data set with C-33-A and in the data set with Ca-Ski was inactive.

For the compound `O=CC1=C[C@@]2(O)CC/C=C\CCCCN3CC[C@@H]1[C@]1(C[C@@H]4/C=C\CCCCN4[C@H]12)C3`, the outcome with HeLa, in the data set on SiHa, in the data set on C-33-A and in the data set with Ca-Ski was inactive.

`O=c1cc(-c2ccc(O)cc2)oc2cc(O)cc(O)c12`: the inhibition result in data set [1], in [2], in data set [3], in [4], in [5] and in data set [6] was “Active” in each case. Further, the inhibition result in data set [7] and in data set [8] was “Active” each time.

As to `O[C@]12C=C([C@H]3NCCc4c3[nH]c3ccccc43)[C@@H]3CCN(CCCC/C=C\CC1)C[C@@]31C[C@@H]3/C=C\CCCCN3[C@H]12`, the result in the data set on HeLa, in the data set with SiHa, with C-33-A and in the data set with Ca-Ski was inactive.

`CC(=O)Nc1ccc(O)cc1` [ACETAMINOPHEN] showed an LD50 in data set [9] of 338 mg/kg.
